Measurements reported in paper PMC4183631 (Journal of the American Chemical Society, 2014).
No end group written: not given here.

Tests used:
[1] = Sedimentation velocity analytical ultracentrifugation; type: physicochemical; settings: lowest possible rotor speed (3000 rpm); white coat on the AUC cell
[2] = tested on: L. monocytogenes ATCC 19115; assay: Antimicrobial activity assay; type: cell-based, Listeria monocytogenes; settings: 20 μM peptide, AMA buffer (10 mM sodium phosphate, 1% TSB, pH 7.4), 1 h, 37 °C, colony counting; n = 3
In short: (§1)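 Strain grown overnight in BHI (37 °C, 16 h), subcultured 1:100 to OD600 ~0.6, washed twice in AMA buffer, set to OD600 0.5, then diluted 1:500. 9 parts culture to 1 part 10× peptide (200 μM stock) or water control; 1 h, 37 °C, 150 rpm. Tenfold dilutions plated on BHI agar, 20 h, 37 °C; 30–200-colony plates counted. Three trials, ≥2 peptide preparations; mean and standard deviation.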

S. aureus ATCC 25923 = assay: Antimicrobial activity assay; type: cell-based, Staphylococcus aureus; settings: 20 μM peptide, AMA buffer (10 mM sodium phosphate, 1% TSB, pH 7.4), 1 h, 37 °C, colony counting; n = 3
In short: as §1, with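 “in dextrose-free TSB” for “in BHI”, “OD600 0.6,” for “OD600 0.5,”, “diluted 1:100.” for “diluted 1:500.”, “on TSB” for “on BHI”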

E. coli ATCC 25922 [3] = assay: Antimicrobial activity assay; type: cell-based, Escherichia coli; settings: 20 μM peptide, AMA buffer (10 mM sodium phosphate, 1% TSB, pH 7.4), 1 h, 37 °C, colony counting; n = 3
In short: as §1, with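 “Cells grown” for “Strain grown”, “in dextrose-free TSB” for “in BHI”, “diluted 1:250.” for “diluted 1:500.”, “on TSB” for “on BHI”, “agar, 15” for “agar, 20”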

[4] = tested on: S. Typhimurium ATCC 14028; assay: Antimicrobial activity assay; type: cell-based, Salmonella enterica serovar Typhimurium; settings: 20 μM peptide, AMA buffer (10 mM sodium phosphate, 1% TSB, pH 7.4), 1 h, 37 °C, colony counting; n = 3
In short: as §1, with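 “Cells grown” for “Strain grown”, “in dextrose-free TSB” for “in BHI”, “diluted 1:250.” for “diluted 1:500.”, “on TSB” for “on BHI”, “agar, 15” for “agar, 20”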

[5] = tested on: L. monocytogenes ATCC 19115; assay: Bacterial agglutination assay; type: cell-based, Listeria monocytogenes; settings: for peptide concentration at which the bacteria were agglutinated: 0–20 μM peptide, 50% MHB pH 7.4, 6 h, OD600
In short: (§2)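 Mid-log bacteria (LB for E. coli, BHI for Listeria), washed, held at OD600 0.25 in 50% MHB pH 7.4. Mixed 9:1 with 10× peptide (50, 100, 200 μM stocks) or water in a cuvette; OD600 read over time. At 6 h, for 20 μM samples, supernatant and agglutinate resuspended in fresh 50% MHB were serially diluted and plated (37 °C; LB agar 15 h, BHI agar 20 h). Three trials; mean ± SD.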

E. coli ATCC 25922 [6] = assay: Bacterial agglutination assay; type: cell-based, Escherichia coli; settings: for peptide concentration at which the bacteria were agglutinated: 0–20 μM peptide, 50% MHB pH 7.4, 6 h, OD600
In short: as §2

bacteria = settings: cited from earlier work
[7] = biological target: HD6 F29A mutant, oxidized form (human); assay: AUC
[8] = 20 μM peptide, 6 h, bacterium not given
[9] = 20 μM peptide, bacterial culture 10^8 CFU/mL in cuvette
[10] = 20 μM peptide, 6 h, mean ± SDM, n = 3

## AFTCHCRR-SCYSTEYSYGTCTVMGINHRFCCL (bicyclic or more) [HD6, Human α-defensin 6]
[1]
  time within which the peptide sedimented (rapid peptide aggregation): ≤ 15 min
[2]
  antibacterial activity: neither HD6 nor the mutants exhibit significant antibacterial activity
S. aureus ATCC 25923
  antibacterial activity: neither HD6 nor the mutants exhibit significant antibacterial activity
E. coli ATCC 25922 [3]
  antibacterial activity: neither HD6 nor the mutants exhibit significant antibacterial activity
[4]
  antibacterial activity: neither HD6 nor the mutants exhibit significant antibacterial activity
[5]; [8]
  CFU/mL of the resuspension following agitation: comparable to that of the untreated control
  log reduction in CFU/mL of the supernatant relative to the bacteria-only control: ca. 1.3 fold log
[5]; [9]
  time for clumps to sediment to the bottom of the cuvette and clarify the medium: ~2 h
  time to bacterial clumping observed by the eye after mixing: ≤ 5 min
E. coli ATCC 25922 [6]; [8]
  CFU/mL of the resuspension following agitation: comparable to that of the untreated control
  log reduction in CFU/mL of the supernatant relative to the bacteria-only control: ca. 1.3 fold log
E. coli ATCC 25922 [6]; [9]
  time for clumps to sediment to the bottom of the cuvette and clarify the medium: ~2 h
  time to bacterial clumping observed by the eye after mixing: ≤ 5 min
bacteria
  antibacterial activity in vitro: negligible antibacterial activity

## ATCYCRTGRCATRESLSGVCEISGRLYRLCCR (also: bicyclic or more (positions not given here)) [HD5, reference compound]
bacteria
  antibacterial activity in vitro: broad-spectrum antibacterial activity

## H27W (AFTCHCRRSCYSTEYSYGTCTVMGINWRFCCL; disulfide (positions not given here); ends not checked; UniProt Q01524 69-100, looked up, variant H27W)
[5]
  peptide concentration at which the bacteria were agglutinated: ≥ 10 µM
E. coli ATCC 25922 [6]
  peptide concentration at which the bacteria were agglutinated: ≥ 10 µM

## HD6 F29A mutant, oxidized form (peptide)
[7]
  stoichiometry N: 2

## I25T (AFTCHCRRSCYSTEYSYGTCTVMGTNHRFCCL; disulfide (positions not given here); ends not checked; UniProt Q01524 69-100, looked up, variant I25T)
[5]
  peptide concentration at which the bacteria were agglutinated: ≥ 10 µM
E. coli ATCC 25922 [6]
  peptide concentration at which the bacteria were agglutinated: ≥ 10 µM

## V22T (AFTCHCRRSCYSTEYSYGTCTTMGINHRFCCL; disulfide (positions not given here); ends not checked; UniProt Q01524 69-100, looked up, variant V22T)
[5]
  peptide concentration at which the bacteria were agglutinated: ≥ 10 µM
[5]; [10]
  CFU/mL reduction of the supernatant, in words: smaller decrease in CFU/mL for the supernatant
E. coli ATCC 25922 [6]
  peptide concentration at which the bacteria were agglutinated: ≥ 10 µM
E. coli ATCC 25922 [6]; [10]
  CFU/mL reduction of the supernatant, in words: smaller decrease in CFU/mL for the supernatant
